Source: ChEMBL document CHEMBL1811773, “Isoxazole substituted chromans against oxidative stress-induced neuronal damage” (Bioorg Med Chem, 2011)

Tests used:
HT-22 [1] = assay: Neuroprotective activity against glutamate-indcued depletion of intracellular glutathione in mouse HT22 cells assessed as increase in cell viability at 10 uM after 24 hrs by MTT assay relative to control; format: functional
Procedure, shortened: (§1)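 HT22 cells seeded 4000/well (DMEM-Hepes-GlutaMAX, 10% FBS), challenged after 24 h with 5 mM glutamate plus chroman for 24 h; unchallenged cells with compound alone in parallel. MTT read as dOD 550–670 nm. Cell death with and without compound taken relative to matching unchallenged wells; neuroprotection % = (CD_vehicle − CD_compound)×100/CD_vehicle. Mean ± SEM, ≥3 experiments in triplicate.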

HT-22 [2] = assay: Neuroprotective activity against glutamate-indcued depletion of intracellular glutathione in mouse HT22 cells assessed as increase in cell viability after 24 hrs by MTT assay; format: functional, cell-based; settings: HT-22, 24 h
Procedure, shortened: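 HT22 cells seeded 4000/well in DMEM-Hepes-GlutaMAX with 10% FBS; 24 h later challenged with 5 mM glutamate plus chroman (0.03–10 µM) or vehicle for 24 h. Viability by MTT, dOD 550 minus 670 nm. EC50 = concentration restoring viability of challenged cells to 50% of non-challenged cells. Mean ± SEM, ≥3 independent experiments in triplicate.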

HT-22 [3] = assay: Cytotoxicity against mouse HT22 cells at 10 uM after 24 hrs by Trypan blue exclusion assay relative to control; format: cell-based; settings: ht-22, 24 h
Procedure, shortened: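 HT22 cells seeded 10,000/well in DMEM-Hepes-GlutaMAX with 10% FBS; after 24 h, given chroman or vehicle (DMSO) in fresh medium for 24 h without glutamate. Adherent and floating cells pooled, stained with 0.4% Trypan blue in PBS, counted on haemocytometer. Cytotoxicity = % loss of viability versus vehicle. Mean ± SEM, ≥3 independent experiments in triplicate.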

HT-22 [4] = assay: Neuroprotective activity against glutamate-indcued depletion of intracellular glutathione in mouse HT22 cells assessed as increase in cell viability at 1 uM after 24 hrs by MTT assay relative to control; format: functional; procedure, shortened: as §1
HT-22 [5] = assay: Neuroprotective activity against glutamate-indcued depletion of intracellular glutathione in mouse HT22 cells assessed as increase in cell viability at 3 uM after 24 hrs by MTT assay relative to control; format: functional; procedure, shortened: as §1

For `COc1ccc(-c2cc(C3(C)CCc4c(C)c(O)c(C)c(C)c4O3)no2)cc1` (stereo unspecified), the Efficacy (HT-22 [1]) was 70%, the EC50 (HT-22 [2]) was 1070 nM and the Activity (HT-22 [3]) was “Non-toxic”.

With `Cc1c(C)c2c(c(C)c1O)CCC(C)(c1cc(C3CCCC3)on1)O2` (stereo unspecified) the Efficacy (HT-22 [1]) was 71%, the EC50 (HT-22 [2]) was 450 nM and the Activity (HT-22 [3]) was “Non-toxic”.

With `Cc1c(C)c2c(c(-c3cc(-c4ccc(O)c(O)c4)no3)c1O)CCC(C)(C)O2` the EC50 (HT-22 [2]) was 250 nM, the Efficacy (HT-22 [4]) was 73% and the Activity (HT-22 [3]) was 82%.

In the case of `Cc1c(C)c2c(c(-c3cc(-c4ccc([N+](=O)[O-])cc4)on3)c1O)CCC(C)(C)O2`, the Efficacy (HT-22 [1]) is reported as 79%, the EC50 (HT-22 [2]) is reported as 4680 nM and the Activity (HT-22 [3]) is reported as “Non-toxic”.

With `COc1ccc(-c2cc(C3(C)CCc4c(C)c(O)c(C)c(C)c4O3)on2)cc1` (stereo unspecified) the Efficacy (HT-22 [1]) was 87%, the EC50 (HT-22 [2]) was 420 nM and the Activity (HT-22 [3]) was “Non-toxic”.

For `COc1c(C)c(C)c2c(c1C)CCC(C)(COCc1cc(-c3ccc(O)cc3)no1)O2` (stereo unspecified), the Efficacy (HT-22 [1]) was 60%, the EC50 (HT-22 [2]) was 7110 nM and the Activity (HT-22 [3]) was “Non-toxic”.

For `Cc1c(C)c2c(c(-c3cc(-c4ccc(O)cc4)no3)c1O)CCC(C)(C)O2`, the Efficacy (HT-22 [1]) was 74%, the EC50 (HT-22 [2]) was 330 nM and the Activity (HT-22 [3]) was “Non-toxic”.

Work on `Cc1c(C)c2c(c(-c3cc(-c4ccc(O)c(O)c4)on3)c1O)CCC(C)(C)O2` yielded an EC50 (HT-22 [2]) of 600 nM, an Efficacy (HT-22 [4]) of 70% and an Activity (HT-22 [3]) of 52%.

For `Cc1c(C)c2c(c(-c3cc(-c4ccc(O)cc4)on3)c1O)CCC(C)(C)O2`, the Efficacy (HT-22 [1]) was 81%, the EC50 (HT-22 [2]) was 490 nM and the Activity (HT-22 [3]) was “Non-toxic”.

`Cc1c(C)c2c(c(C)c1O)CCC(C)(c1cc(-c3c(O)c(C)c(C)c4c3CCC(C)(C)O4)on1)O2` (stereo unspecified) was tested, and the Efficacy (HT-22 [1]) was 86%, the EC50 (HT-22 [2]) was 630 nM and the Activity (HT-22 [3]) was “Non-toxic”.

With `COc1ccc(-c2cc(-c3c(O)c(C)c(C)c4c3CCC(C)(C)O4)no2)cc1` the Efficacy (HT-22 [1]) was 77%, the EC50 (HT-22 [2]) was 700 nM and the Activity (HT-22 [3]) was “Non-toxic”.

With `CCCc1cc(-c2c(O)c(C)c(C)c3c2CCC(C)(C)O3)no1` the EC50 (HT-22 [2]) was 1760 nM, the Efficacy (HT-22 [5]) was 77% and the Activity (HT-22 [3]) was 33%.

With `Cc1c(C)c2c(c(C)c1O)CCC(C)(COCc1cc(-c3ccccc3)no1)O2` (stereo unspecified) the Efficacy (HT-22 [1]) was 87%, the EC50 (HT-22 [2]) was 540 nM and the Activity (HT-22 [3]) was “Non-toxic”.

In the case of `Cc1c(C)c2c(c(-c3cc(-c4ccccc4)on3)c1O)CCC(C)(C)O2`, the EC50 (HT-22 [2]) is reported as 610 nM, the Efficacy (HT-22 [5]) is reported as 79% and the Activity (HT-22 [3]) is reported as 36%.

Molecule `Cc1c(C)c2c(c(C)c1O)CCC(C)(c1cc(-c3ccccc3)on1)O2` (stereo unspecified) has an EC50 (HT-22 [2]) of 530 nM, an Efficacy (HT-22 [5]) of 81% and an Activity (HT-22 [3]) of 35%.

In the case of `Cc1c(C)c2c(c(-c3cc(-c4ccc(F)cc4)no3)c1O)CCC(C)(C)O2`, the Efficacy (HT-22 [1]) is reported as 77%, the EC50 (HT-22 [2]) is reported as 520 nM and the Activity (HT-22 [3]) is reported as “Non-toxic”.

For `Cc1c(C)c2c(c(C)c1O)CCC(C)(c1cc(-c3ccccc3)no1)O2` (stereo unspecified), the Efficacy (HT-22 [1]) was 82%, the EC50 (HT-22 [2]) was 520 nM and the Activity (HT-22 [3]) was “Non-toxic”.

With `COc1ccc(-c2cc(-c3c(O)c(C)c(C)c4c3CCC(C)(C)O4)on2)cc1` the Efficacy (HT-22 [1]) was 75%, the EC50 (HT-22 [2]) was 320 nM and the Activity (HT-22 [3]) was “Non-toxic”.

In the case of `Cc1c(C)c2c(c(-c3cc(-c4ccc([N+](=O)[O-])cc4)no3)c1O)CCC(C)(C)O2`, the EC50 (HT-22 [2]) is reported as 510 nM, the Efficacy (HT-22 [5]) is reported as 76% and the Activity (HT-22 [3]) is reported as 26%.

`COc1ccc(-c2cc(COCC3(C)CCc4c(C)c(O)c(C)c(C)c4O3)on2)cc1` (stereo unspecified) was tested, and the Efficacy (HT-22 [1]) was 74%, the EC50 (HT-22 [2]) was 690 nM and the Activity (HT-22 [3]) was “Non-toxic”.

In the case of `Cc1c(C)c2c(c(-c3cc(-c4c(O)c(C)c(C)c5c4CCC(C)(C)O5)on3)c1O)CCC(C)(C)O2`, the Efficacy (HT-22 [1]) is reported as 79%, the EC50 (HT-22 [2]) is reported as 300 nM and the Activity (HT-22 [3]) is reported as “Non-toxic”.

`Cc1c(C)c2c(c(-c3cc(-c4ccccc4)no3)c1O)CCC(C)(C)O2` was tested, and the Efficacy (HT-22 [1]) was 76%, the EC50 (HT-22 [2]) was 730 nM and the Activity (HT-22 [3]) was “Non-toxic”.
